Measurements published in publication PMC4797290 (Nucleic Acids Research, 2016).
No end group written: not given here.

Tests used:
Type in all cases: cell-based, Escherichia coli
[1] = test system: E. coli SQ110 DTC 23S rRNA A2503C mutant; assay: MIC determination, E. coli SQ110 DTC 2503C mutant; conditions: 23S rRNA mutant 2503C; highest concentration 100 μM
Outline: (§1)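 E. coli SQ110 DTC background (single chromosomal rrn allele, tolC knockout) carrying 23S rRNA mutations. Cells grown exponentially in LB, diluted to A650 0.005 in 96-well plates. Peptide added in LB and 2-fold serially diluted from a top final concentration of 100 μM. Incubated overnight at 37°C with shaking. Growth read by alamarBlue addition.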

[2] = test system: E. coli SQ110 DTC 23S rRNA 2059C mutant; assay: MIC determination, E. coli SQ110 DTC 2059C mutant; conditions: 23S rRNA mutant 2059C, first line so labelled (r6); highest concentration 100 μM
Outline: as §1

[3] = test system: E. coli SQ110 DTC 23S rRNA A2503C/A2059G double mutant; assay: MIC determination, E. coli SQ110 DTC 2503C/2059G double mutant; conditions: 23S rRNA double mutant; highest concentration 100 μM
Outline: as §1

RRIRPRPPRLPRPRPRPLPFPRPGPRPIPRPLPFP [Bac7_1–35]
0.75 µM: MIC, SQ110 DTC 2503C [1] | MIC, SQ110 DTC 2059C [2] | MIC, SQ110 DTC 2503C/2059G [3]
